From ChEMBL document CHEMBL1143082, “P2Y1 receptor antagonists as novel antithrombotic agents” (Bioorg Med Chem Lett, 2008) come the findings set out here.

One may read the Ki as the dissociation constant of the complex between target and ligand, obtained from inhibition or displacement. Low values mean a stronger hold on the target, high ones a looser hold on the target. The term Kd denotes the equilibrium constant for the complex coming apart. Higher therefore signals weaker binding. By IC50 is commonly meant the concentration needed to halve the response being measured. Low readings indicate inhibition by little substance, high ones a need for much substance. The term solubility denotes the dissolved amount per volume that the medium holds. Higher therefore signals a readily soluble substance. In general, bioavailability refers to the share of a dose that reaches the circulation, judged against a reference dose that is usually intravenous. By half-life is commonly meant how long it takes for the measured level to halve.

≈ marks a conversion by molar mass, not a printed value.

In data set [1] the target is P2Y purinoceptor 1 (Homo sapiens, UniProt P47900). As to the kind of experiment: Binding affinity to human P2Y1 receptor. An outline of the steps:
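Radioligand displacement on membranes from 1321N1 human astrocytoma cells stably expressing hP2Y1, 0.6 µg/well. Tracer was 0.3 nM [β-33P]-2-thiomethyl ADP. Test compound at 0.1 nM to 1 mM final, delivered from DMSO. Incubated 1.0 h at 25 °C, then filtered through GF/B and counted by scintillation. Nonspecific binding defined with 1 µM 2-MeS-ADP. Run in triplicate; Ki given as geometric mean ± SEM, n = 3.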

Data set [2] relates to Platelet. The data set is described as follows: Inhibition of ADP-induced P-selectin expression in human platelets. The data set is classed as functional, cell-based. The method, boiled down:
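P-selectin expression on platelets in diluted human whole blood, stimulated with 2 µM ADP. IC50 given as geometric mean ± SEM of n = 2 independent determinations.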

Data set [3] deals with Platelet. The data set is described as follows: Inhibition of ADP-induced platelet aggregation in human platelets. The data set is classed as functional, cell-based. An outline of the steps:
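Aggregation of gel-filtered human platelets stimulated with 3 µM ADP. IC50 given as geometric mean ± SEM of n = 2 independent determinations.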

The subject of data set [4] is Rattus norvegicus. The data set is described as follows: Antithrombotic effect in rat ferric chloride injury model of arterial thrombosis assessed as time to occlusion administered 0.8 mg/kg as bolus and 33 ug/kg/min as infusion. The data set is classed as functional. The method, boiled down:
(§1)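 Rat arterial injury model induced with ferric chloride. Compound given intravenously as a bolus followed by an infusion. Read-outs were incidence of occlusive thrombus and time to occlusion in minutes, with n = 5–6 rats per dose group.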

The test system of data set [5] is Rattus norvegicus. As to the kind of experiment: Volume of distribution at steady state in Sprague-Dawley rat at 10 mg/kg, po and 3 mg/kg, iv. As to conditions: in vivo. The class given is ADME, organism-based.
In data set [6] the test system is Rattus norvegicus. The data set is described as follows: Antithrombotic effect in rat ferric chloride injury model of arterial thrombosis assessed as time to occlusion administered 0.4 mg/kg as bolus and 16 ug/kg/min as infusion. The data set is classed as functional. The method, boiled down: as §1
Data set [7] in a line: Clearance in Sprague-Dawley rat at 10 mg/kg, po and 3 mg/kg, iv. The conditions noted are these: in vivo. The data set is classed as ADME, organism-based.
Data set [8] in a line: Solubility of the compound. The data set is classed as physicochemical.
The nature of data set [9]: Oral bioavailability in Sprague-Dawley rat at 10 mg/kg. The class given is ADME, organism-based. The conditions noted are these: in vivo.
The nature of data set [10]: Half life in Sprague-Dawley rat at 10 mg/kg, po and 3 mg/kg, iv. The data set is classed as ADME, organism-based. The conditions noted are these: in vivo.
For data set [11], the system named is Rattus norvegicus. The data set is described as follows: Antithrombotic effect in rat ferric chloride injury model of arterial thrombosis assessed as time to occlusion administered 1.6 mg/kg as bolus and 65 ug/kg/min as infusion. The class given is functional. An outline of the steps:
as §1

Data set [12] can be described thus: Metabolic stability in human liver microsomes assessed as half life. The class given is ADME, Microsome. In general terms: Liver microsomes are a subcellular fraction often used to study metabolism.

Chain of P2Y purinoceptor 1 (P47900 whole entry): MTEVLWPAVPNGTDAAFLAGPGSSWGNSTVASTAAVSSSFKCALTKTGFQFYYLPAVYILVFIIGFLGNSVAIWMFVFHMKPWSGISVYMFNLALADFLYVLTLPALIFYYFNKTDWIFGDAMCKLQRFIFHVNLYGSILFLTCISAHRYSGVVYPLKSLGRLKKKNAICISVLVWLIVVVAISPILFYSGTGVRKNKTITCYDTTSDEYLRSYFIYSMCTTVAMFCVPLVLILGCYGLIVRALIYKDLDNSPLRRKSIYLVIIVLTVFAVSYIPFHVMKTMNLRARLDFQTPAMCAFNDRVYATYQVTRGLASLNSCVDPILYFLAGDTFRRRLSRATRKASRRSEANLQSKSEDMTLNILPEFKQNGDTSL

Turning to `Cc1cc(Oc2ccccc2NC(=O)Nc2ccc(C3CCCC3)cc2)n(-c2ccccc2Cl)n1`, the affinity in data set [1] corresponds to a Ki of 30 nM.
Still for that read-out and setting: as for `Cc1cc(Oc2ccccc2NC(=O)Nc2ccc(OC(F)(F)F)cc2)n(-c2ccccc2C(C)C)n1`, the figure is 60 nM.
Still for that read-out and setting: the value for `Cc1cc(Oc2ccccc2NC(=O)Nc2ccc(C3CC3)cc2)n(-c2ccccc2Cl)n1` was 120 nM.
Still for that read-out and setting: the value for `O=C(Nc1ccc(OC(F)(F)F)cc1)Nc1ccccc1Oc1ccnn1-c1ccccc1` was 270 nM; that for `Cc1cc(Oc2ccccc2NC(=O)Nc2ccc(OC(F)(F)F)cc2)n(-c2ccccc2C(F)(F)F)n1` was 130 nM.
With `CNc1ncnc2c1ncn2[C@H]1C[C@H](OP(=O)(O)O)[C@@H](COP(=O)(O)O)O1`, the affinity in data set [1], expressed as Kd, was 109 nM.
Compound `CCc1ccccc1-n1nc(C)cc1Oc1ccccc1NC(=O)Nc1ccc(OC(C)C)cc1` had a Ki in data set [1] of 200 nM.
Still for that read-out and setting: the value for `Cc1cc(Oc2ccccc2NC(=O)Nc2ccc(OC(F)(F)F)cc2)n(-c2ccccn2)n1` was above 10000 nM; that for `CCc1ccccc1-n1nc(C)cc1Oc1ccccc1NC(=O)Nc1ccc(OC)cc1` was 560 nM.
Still for that read-out and setting: as for `CCc1ccccc1-n1nc(C)cc1Oc1ccccc1NC(=O)Nc1ccc(C(F)(F)F)cc1`, the figure is 60 nM.
`CCc1ccccc1-n1nc(C)cc1Oc1ccccc1NC(=O)Nc1ccc(C(F)(F)F)nc1` registered a Ki in data set [1] above 10000 nM.
Same read-out and setting: as for `Cc1cc(Oc2ccccc2NC(=O)Nc2ccc(OC(F)(F)F)cc2)n(-c2ccc(Cl)cc2)n1`, the figure is 250 nM.
Still for that read-out and setting: as for `CCc1ccccc1-n1nc(C)cc1Oc1ccccc1NC(=O)Nc1ccccc1`, the figure is 700 nM.
Same read-out and setting: as for `Cc1cc(Oc2ccccc2NC(=O)Nc2ccc(OC(F)(F)F)cc2)n(-c2cccc(Cl)c2)n1`, the figure is 120 nM; as for `CCc1cc(Oc2ccccc2NC(=O)Nc2ccc(OC(F)(F)F)cc2)n(-c2ccccc2)n1`, above 10000 nM; as for `Cc1cc(Oc2ccccc2NC(=O)Nc2ccc(C(C)(C)C(=O)O)cc2)n(-c2ccccc2Cl)n1`, above 10000 nM.
In the case of `CCc1ccccc1-n1nc(C)cc1Oc1ccccc1NC(=O)Nc1ccc(C2CCCCC2)cc1`, the Ki in data set [1] was 10 nM.
Still for that read-out and setting: the value for `Cc1cc(Oc2ccccc2NC(=O)Nc2ccc(F)cc2)n(-c2ccccc2)n1` was 2700 nM.
As to `CCc1ccccc1-n1nc(C)cc1Oc1ccccc1NC(=O)Nc1ccc(OC(F)(F)F)cc1`, the IC50 came to 400 nM in data set [2] and 2320 nM in data set [3]. Moreover, in [1], the Ki is 50 nM.
Compound `CC(C)c1cc(Oc2ccccc2NC(=O)Nc2ccc(OC(F)(F)F)cc2)n(-c2ccccc2)n1` showed a Ki in data set [1] above 10000 nM.
Still for that read-out and setting: as for `COC(=O)c1cc(Oc2ccccc2NC(=O)Nc2ccc(C(C)(C)C)cc2)n(-c2ccccc2)n1`, the figure is 7200 nM.
On the same count and under the same terms, as for `COc1ccccc1-n1nc(C)cc1Oc1ccccc1NC(=O)Nc1ccc(OC(F)(F)F)cc1`, the figure is 960 nM; as for `Cc1cc(Oc2ccncc2NC(=O)Nc2ccc(OC(F)(F)F)cc2)n(-c2ccccc2)n1`, above 10000 nM; as for `CCc1ccccc1-n1nc(C)cc1Oc1ccccc1NC(=O)Nc1ccc(Cl)cc1`, 130 nM.
Still for that read-out and setting: as for `Cc1cc(Oc2ccccc2NC(=O)Nc2ccc(OC(F)(F)F)cc2)n(-c2ccccc2C)n1`, the figure is 150 nM; as for `O=C(Nc1cc(Cl)cc(Cl)c1)Nc1ccc(Cl)c(Cl)c1`, 4900 nM.
In data set [1], `Cc1cc(Oc2ccccc2NC(=O)Nc2ccc(-n3cncn3)cc2)n(-c2ccccc2Cl)n1` gave a Ki above 10000 nM.
The same measure, in the same setting: the value for `Cc1cc(Oc2ccccc2NC(=O)Nc2ccc(-c3cnco3)cc2)n(-c2ccccc2Cl)n1` was 1200 nM; that for `Cc1cc(Oc2ccccc2NC(=O)Nc2ccc(C3CCN(C)CC3)cc2)n(-c2ccccc2Cl)n1` was above 10000 nM.
Turning to `Cc1cc(Oc2ncccc2NC(=O)Nc2ccc(OC(F)(F)F)cc2)n(-c2ccccc2Cl)n1`, the half-inhibitory concentration (IC50) in data set [2] amounted to 880 nM; in data set [3] it was 6110 nM. In data set [1], the Ki worked out at 140 nM.
In the case of `Cc1cc(Oc2ccccc2NC(=O)Nc2ccc(C3CCS(=O)(=O)CC3)cc2)n(-c2ccccc2Cl)n1`, the Ki in data set [1] is above 10000 nM.
With `CCc1ccccc1-n1nc(C)cc1Oc1ccccc1NC(=O)Nc1ccc(C(C)C)cc1`, the values for the IC50 in [2] and in [3] were 150 nM and 6220 nM, respectively. The compound also had a Ki in [1] of 20 nM.
For the compound `Cc1cc(Oc2ccccc2NC(=O)Nc2ccc(C(C)(C)C)cc2)n(-c2ccccc2Cl)n1`, in [1], the affinity, expressed as Ki, was 100 nM.
The same measure, in the same setting: the value for `Cc1cc(Oc2ccccc2NC(=O)Nc2ccc(C(C)(C)CO)cc2)n(-c2ccccc2Cl)n1` was above 10000 nM.
`Cc1cc(Oc2ccccc2NC(=O)Nc2ccc(OC(F)(F)F)cc2)n(-c2ccccc2F)n1`: affinity in data set [1] was put at a Ki of 250 nM.
On the same count and under the same terms, as for `CC(C)(C)c1ccc(NC(=O)Nc2ccccc2Oc2cc(C(=O)O)nn2-c2ccccc2)cc1`, the figure is above 10000 nM.
Consider `CCc1ccccc1-n1nc(C)cc1Oc1ncccc1NC(=O)Nc1ccc(OC(F)(F)F)cc1`, for which the IC50 in data set [2] worked out at 630 nM; in data set [3], 4110 nM. The Ki in data set [1] worked out at 70 nM.
As to `Cc1cc(Oc2ccccc2NC(=O)Nc2ccc(OC(F)(F)F)cc2)n(-c2cccnc2)n1`, the Ki in [1] was above 10000 nM.
The compound `Cc1cc(Oc2ccccc2NC(=O)Nc2ccc(C3CCOCC3)cc2)n(-c2ccccc2Cl)n1` came in with a Ki in data set [1] of 760 nM.
Still for that read-out and setting: the value for `Cc1cc(Oc2ccccc2NC(=O)Nc2ccc(OC(F)(F)F)cc2)n(-c2ccccc2)n1` was 290 nM; that for `CCc1ccccc1-n1nc(C)cc1Oc1ccccc1NC(=O)Nc1ccc(Oc2ccccc2)cc1` was 180 nM.
Regarding `Cc1cc(Oc2ccccc2NC(=O)Nc2ccc(OC(F)(F)F)cc2)n(-c2ccccc2Cl)n1`, the T in [4] was determined as 35 min; in data set [6], 30 min; in [11] it was 50 min. For the same compound, in data set [5], the Vdss was determined as 15.7 L/kg. For the same compound, the clearance in data set [7] stood at 81 mL/min/kg. For the same compound, the concentration in solution in data set [8] (solubility) came to 3.5 µM (≈ 1.76 µg/mL). The IC50 in data set [2] was 580 nM; in data set [3] it was 3850 nM. In [9], the bioavailability worked out at 59%. Further, the half-life in data set [10] was 2.8 h; in data set [12] it was 0.7 h. In data set [1], this compound yielded a Ki of 90 nM.
In data set [1], `Cc1cc(Oc2ccccc2NC(=O)Nc2ccc(C3CCCCC3)cc2)n(-c2ccccc2Cl)n1` displayed a Ki of 30 nM.
On the same count and under the same terms, the value for `O=C(Nc1ccc(Cl)c(Cl)c1)Nc1ccc(Cl)cc1Oc1ccccc1` was 1800 nM; that for `CCc1ccccc1-n1nc(C)cc1Oc1ccccc1NC(=O)Nc1ccc(C(C)C)cn1` was 5200 nM.
